Hit rate of the full screen: of about 2,500 compounds, about 1,200 (48%) were called active. The set was probably picked from earlier hits. The list shows a part of the results. Unmarked numbers belong to inactive results.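 How the source made its calls: active means mean activation above the low control average plus 3 SD, as set in the primary screen (cut at about 12% in these data); inactive means the rest.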
What follows are compounds tested against Troponin I, cardiac muscle (Homo sapiens) + Troponin T, cardiac muscle (Homo sapiens) + Troponin C, slow skeletal and cardiac muscles (Homo sapiens) (UniProt P19429+P45379+P63316) (assay: calcium sensitizers of cardiac thin filaments – biochemical, IANBD-TnC fluorescence, triplicate, confirmation (AID 504383;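 further: 0% = DMSO at 0.472 mM calcium and 100% = DMSO at 2.9 mM calcium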)). Conditions: IANBD-labeled cardiac RTF, Ca2+ sensitivity fluorescence; at 7.2 µM; hits give high values; scaled from EC20 to saturating calcium; tested at EC20 calcium, 0.472 mM.
How it was run: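 Material: labelled regulated thin filaments; Reagent: 0.472 mM calcium; Incubation: 15 min compound incubation with filaments at 25 °C; Detection: filament fluorescence intensity; Evaluation: fluorescence increase normalised to calcium controls; Benchmarks: low control EC20 calcium, high control EC100 calcium.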

Row | Compound | activation
1 | Cc1cn(COC/C=C/c2ccccc2)c(=O)[nH]c1=O | 81.1% (active)
2 | CCN1C(=O)/C(=C/N2CCc3ccccc32)SC1=S | 50% (active)
3 | CCOC(=O)c1ccc(-c2c(-c3ccc4c(c3)OCO4)noc2C)cc1F | 12% (active)
4 | CC(C)c1ccc(NS(=O)(=O)c2cccc3cccnc23)cc1 | 446% (active)
5 | CCOC(=O)c1nc2cc3n(c(CC(C)C)c-2c1C)CC(C)=C3C | 1.31%
6 | O=C1NC(c2ccccc2)=C(c2nc3ccccc3s2)C(c2ccc(O)cc2)N1 (stereo not drawn) | 2.85%
7 | COc1ccccc1-[n+]1c(C)cc(/C=C2\Sc3ccccc3N2C)cc1C | 12% (active)
8 | O=C(CSC1CC(=O)N(c2ccc(C(=O)O)cc2)C1=O)Nc1ccc2ccccc2c1 (stereo not drawn) | 1.35%
9 | O=C1/C(=C\c2cc(Cl)c(O)c(Cl)c2)SC(=S)N1Cc1ccccc1 | -1.15%
10 | C/C(=N/NS(=O)(=O)c1ccccc1)c1ccc(NC(=O)C2CC2)cc1 | 20.7% (active)
11 | CCC12OC(=N)C(C#N)(C1C)C(C#N)(C#N)C(c1ccccc1)O2 (stereo not drawn) | 2.9%
12 | Nc1c(S(=O)(=O)c2ccccc2)c2nc3ccccc3nc2n1Cc1ccco1 | 79.2% (active)
13 | Cc1cc(Br)ccc1SCC(=O)OCC(=O)Nc1ccccc1C#N | 9.13%
14 | CCC(CC)NC(=O)Nc1ccccc1C | 7.62%
15 | Nc1ccc2nc(-c3ccccc3)cnc2c1 | 83.1% (active)
16 | Cc1cccc(NC(=O)c2ccc(C(=O)c3ccccc3)cc2)n1 | 9.46%
17 | O=C(CN1CCc2ccccc2C1)Nc1cc(S(=O)(=O)N2CCOCC2)ccc1N1CCOCC1 | 8.9%
18 | FC(F)(F)c1cccc(-c2nc(COc3ccc(Cl)cc3Cl)no2)c1 | 5570% (active)
19 | COc1cccc(CN2CCNC(=O)C2CC(=O)N(C)Cc2cnccn2)c1OC (stereo not drawn) | 7.66%
20 | C=CCn1cccc(C(=O)Nc2ccc(OC)c(Cl)c2)c1=O | 7.57%
21 | CC(C)(Cc1cccc(CC(C)(C)C(=O)O)c1)C(=O)O | 12% (active)
22 | CC1(C)CC(=O)C(C=Nc2ccc(C(=O)c3ccccc3)cc2N=CC2=C(O)CC(C)(C)CC2=O)=C(O)C1 | 5.75%
23 | O=C1c2ccccc2-c2onc3c(N4CCN(CCO)CC4)cc(N4CCN(C(=O)c5ccco5)CC4)c1c23 | 7.32%
24 | c1ccc2c(c1)CCCN2Cc1nnc2n1CCCCC2 | 92% (active)
25 | C=CCn1c(=O)c(C(=O)NCCNCC)c(O)c2ccccc21 | 12.4% (active)
26 | CN1CCN(CCOc2ccc(Cc3ccccc3)cc2)CC1 | 9.76%

Row | Compound | activation
27 | O=S(=O)(c1ccc(F)cc1)N1CN(Cc2ccco2)c2nc3ccccc3nc21 | 19% (active)
28 | CCC[C@@H](CN1CCC[C@H]1CN1C(N)=NC[C@@H]1Cc1ccccc1)N1C[C@@H](Cc2ccccc2)N(CCCC2CCCC2)C1=N | 38.3% (active)
29 | CN1CCc2c(sc3c2C(=O)NC(c2ccccn2)N3)C1 (stereo not drawn) | 1.45%
30 | CCOC(=O)Nc1ccc(NCc2ccc(F)cc2)nc1N | 5.72%
31 | Cc1ccc(/C=C/C(=O)Nc2cccc3cccnc23)o1 | 20.6% (active)
32 | COc1ccc(-n2c(C)cc(/C=C3\SC(=S)N(Cc4ccco4)C3=O)c2C)cc1 | 239% (active)
33 | CCC1(C)COC(c2ccc(OC)c(OC)c2)OC1 (stereo not drawn) | 1.48%
34 | Cc1ccc(NC(=O)COc2ccc(/C=N/NC(=O)CSCc3ccccc3)cc2)cc1 | 58.9% (active)
35 | COc1ccc(C(=O)NCC(=O)N2CCN(C(=O)c3ccco3)CC2)cc1OC | 47.6% (active)
36 | N#CC1=C(N)SC(N)=C(C#N)C1c1cccc(O)c1 | 6.27%
37 | CCC(C)(C)NC(=O)C(c1ccc(F)cc1)N(Cc1ccco1)C(=O)c1cnccn1 (stereo not drawn) | 70.6% (active)
38 | COc1ccc(N/C=C\C(=O)c2ccc(Br)cc2)cc1OC | 59.4% (active)
39 | CCC(=O)Nc1nc2c(c(=O)[nH]1)CCCC2 | 4.12%
40 | O=C(N1CCOCC1)N1CCC(n2nnc3ccccc32)CC1 | 5.64%
41 | Cc1ccc(S(=O)(=O)NC(C)(C)CN2CCC(Cc3ccccc3)CC2)cc1 | 21.5% (active)
42 | Cc1ccccc1Cn1cccc1/C=C1/C(=N)N2C=CSC2=NC1=O | 14.6% (active)
43 | N#C/C(=C\c1ccc(N2CCOCC2)o1)C(=O)NCCc1ccccc1 | 43.7% (active)
44 | Cn1cnnc1Sc1nc2ccccc2nc1NS(=O)(=O)c1ccccc1 | 26.2% (active)
45 | O=C(O)c1ccc2c(c1)S(=O)(=O)c1ccccc1C2=O | 6.82%
46 | Cc1cccc(C)c1NC(=O)CN(C1CCCCC1)S(C)(=O)=O | 9.63%
47 | COc1ccc(NC(=O)/C(C#N)=C\c2ccc(N3CCOCC3)o2)cc1 | 32.2% (active)
48 | CCN1CCN(Cc2c(O)ccc3c2O/C(=C\c2ccc(C)cc2)C3=O)CC1 | 5.39%
49 | CN1CCS/C1=C\C=C1/SC(=S)N(CC(=O)O)C1=O | 12.1% (active)
50 | Cc1cc2nc3c(=O)n(C4CCCCC4)c(=O)[nH]c3nc2cc1N | 17.8% (active)
51 | CCOc1ccc(-c2ncncc2-c2ccccc2OC)c(O)c1 | 5.97%
52 | COc1ccc(-c2cc(C(F)(F)F)nc(S(=O)(=O)CCCC(=O)Nc3cc(C)on3)n2)cc1OC | 16.4% (active)

Row | Compound | activation
53 | CN(C)C=NC(=O)c1cc(C(=O)c2ccccc2Cl)c[nH]1 | 11%
54 | CC(C)(C)NCc1cc(Cl)ccc1OCc1cccs1 | 47% (active)
55 | O=C(Nc1ccccc1)c1ccc(NCCc2ccccc2)c([N+](=O)[O-])c1 | 5.71%
56 | CCOC(=O)c1sc2nc(C)nc(SCC(=O)NC3CCS(=O)(=O)C3)c2c1C (stereo not drawn) | 32.3% (active)
57 | NC(=O)[C@@H]1CCCNc2c(I)cc([N+](=O)[O-])cc2C(=O)N[C@@H](CCC(=O)O)C(=O)N[C@@H](CO)C(=O)N1 | 6.37%
58 | CCOc1nnc(C)c2c(C)n(-c3cccc(Cl)c3)nc12 | 5.31%
59 | COCCCN1C(=O)/C(=C/c2ccc(CNS(=O)(=O)c3ccccc3)o2)C(C(=O)OC)=C1C | 8.19%
60 | O=C(C1=NN[C@@H]2C(=O)N(c3ccccc3C(F)(F)F)C(=O)[C@H]12)c1ccc2ccccc2n1 | 60.7% (active)
61 | CC(C)C(=O)COc1c2occc2cc2ccc(=O)oc12 | 1.65%
62 | CCOc1ccc(NC(=O)C2CC(=O)N=C(N)S2)cc1 (stereo not drawn) | 4.04%
63 | C=C(C)c1sc(-c2ccc(Cl)cc2)nc1C | 1.76%
64 | O=C(Nc1ccccc1)OC1CCC2CC1CCC2OC(=O)Nc1ccccc1 (stereo not drawn) | 7.87%
65 | CCOC(=O)[C@H]1[C@H]2COc3ccccc3[C@@H]2N2C(=O)CN(Cc3ccc(C)cc3)C(=O)[C@@]12C | 8.95%
66 | O=C1S/C(=C/c2ccc(N3CCOCC3)o2)C(=O)N1Cc1ccc(F)cc1 | 54.8% (active)
67 | Cn1c(-c2ccc(C=O)s2)nc2c3ccccc3c3ccccc3c21 | 25.8% (active)
68 | Cc1cc(S(=O)(=O)Cc2noc(-c3c(C)noc3C)n2)c(C)cc1Cl | 5.06%
69 | Cc1onc(-c2c(F)cccc2Cl)c1C(N)=S | 25.8% (active)
70 | O=C(c1ccc(Cn2cc([N+](=O)[O-])cn2)o1)N1N=C(C(F)F)CC1(O)C(F)F (stereo not drawn) | 14.1% (active)
71 | O=C(COc1ccccc1Cl)N1CCN(c2ccccn2)CC1 | 10.9%
72 | CC(C)(C)c1ccc(C(=O)N/C(=C\c2cccs2)C(=O)NCc2ccco2)cc1 | 9.9%
73 | COc1ccc(-c2ccc(C3C(C#N)=C(N)Oc4n[nH]c(C)c43)o2)cc1 (stereo not drawn) | 53.6% (active)
74 | Cc1cc(O)c(CN(C)C)c2c1C(=O)/C(=C/c1ccco1)O2 | 8.55%
75 | COCCn1c(=O)c2ccccc2c2ccccc2c1=O | 89% (active)
76 | COc1ccc(N=C2NC(=O)S/C2=C\c2ccc(N(C)C)cc2)cc1 | 54.9% (active)
77 | CC(=O)Nc1cccc(C(=O)/C=C/c2ccc(N(C)C)cc2)c1 | 15.4% (active)
78 | Cc1cc(/C=C2\SC(=S)N(Cc3ccco3)C2=O)c(C)n1-c1cccnc1 | 48.4% (active)
